Results gathered from unrelated publications.
Lines come from different studies, so protocols differ.
Target: Serine/threonine-protein kinase 36 (STK36, Homo sapiens, UniProt Q9NRP7)
Residues used in one study (Q9NRP7 1-1315): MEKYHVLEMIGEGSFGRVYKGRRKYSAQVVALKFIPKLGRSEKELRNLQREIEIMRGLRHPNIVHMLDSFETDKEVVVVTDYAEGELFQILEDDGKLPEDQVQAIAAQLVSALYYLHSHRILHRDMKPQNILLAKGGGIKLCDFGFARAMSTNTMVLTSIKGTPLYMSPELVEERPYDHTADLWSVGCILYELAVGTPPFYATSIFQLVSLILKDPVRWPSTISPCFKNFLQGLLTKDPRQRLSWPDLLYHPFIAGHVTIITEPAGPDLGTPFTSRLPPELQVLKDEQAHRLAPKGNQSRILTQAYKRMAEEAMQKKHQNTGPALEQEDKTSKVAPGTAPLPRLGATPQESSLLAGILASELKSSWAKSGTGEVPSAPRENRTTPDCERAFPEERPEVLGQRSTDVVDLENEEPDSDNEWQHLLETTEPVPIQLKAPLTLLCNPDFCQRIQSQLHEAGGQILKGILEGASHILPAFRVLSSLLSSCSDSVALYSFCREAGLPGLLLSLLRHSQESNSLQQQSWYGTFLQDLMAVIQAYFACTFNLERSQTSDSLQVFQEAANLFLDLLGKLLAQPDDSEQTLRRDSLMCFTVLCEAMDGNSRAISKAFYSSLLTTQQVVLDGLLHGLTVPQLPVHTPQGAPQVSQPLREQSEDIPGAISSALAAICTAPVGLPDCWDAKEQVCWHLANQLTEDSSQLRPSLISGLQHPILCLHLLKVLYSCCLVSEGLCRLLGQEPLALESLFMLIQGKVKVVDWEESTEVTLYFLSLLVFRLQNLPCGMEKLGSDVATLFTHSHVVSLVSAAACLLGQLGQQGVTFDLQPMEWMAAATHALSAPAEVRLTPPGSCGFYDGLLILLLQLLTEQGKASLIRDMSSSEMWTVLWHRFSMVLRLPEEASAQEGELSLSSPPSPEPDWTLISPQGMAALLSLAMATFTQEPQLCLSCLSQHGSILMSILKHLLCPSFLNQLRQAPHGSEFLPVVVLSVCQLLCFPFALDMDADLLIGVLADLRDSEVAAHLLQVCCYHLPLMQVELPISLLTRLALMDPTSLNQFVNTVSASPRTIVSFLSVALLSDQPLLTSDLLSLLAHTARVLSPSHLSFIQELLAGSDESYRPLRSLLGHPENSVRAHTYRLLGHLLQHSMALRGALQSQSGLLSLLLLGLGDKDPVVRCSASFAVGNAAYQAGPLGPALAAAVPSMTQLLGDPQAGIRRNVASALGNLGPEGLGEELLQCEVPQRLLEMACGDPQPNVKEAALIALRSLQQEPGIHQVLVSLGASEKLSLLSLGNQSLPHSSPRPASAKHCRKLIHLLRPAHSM

SMILES | read-out | method | concentration | remaining binding [%]
c1cncc(-c2cccc(Nc3nccc(NC4CCCCC4)n3)c2)c1 | binding | competition with immobilised ligand | 10 µM | 49
CNC(=O)[C@@H]1CC[C@@H](n2c(-c3ccc4cnccc4c3)nc3ccc(C(=O)NCc4cccc(C(N)=O)c4)cc32)C1 | binding | competition with immobilised ligand | 1 µM | 93
O=C(c1ccc(Nc2ncc(Cl)c(-c3cc4ccccc4s3)n2)cc1)N1CCC(N2CCCC2)CC1 | binding | competition with immobilised ligand | 1 µM | 3.4
CO[C@H]1CC[C@H](CNc2ccc(S(=O)(=O)NC(=O)c3ccc(N4CCN(CC5=C(c6ccc(Cl)cc6)CC(C)(C)CC5)CC4)cc3Oc3cnc4[nH]ccc4c3)cc2[N+](=O)[O-])CC1 | cell-free assay | competition with immobilised ligand | 1 µM | 71
FC(F)(F)Oc1cccc(-c2cnc3ccc(-c4ccncc4)nn23)c1 | binding | competition with immobilised ligand | 5 µM | 95
N[C@H]1CCN(c2nccc(-c3cnn4ncccc34)n2)C1 | binding |  | 1 µM | 62
CN1CCN(c2cnc3c(C4CCN(C(=O)c5ccc(OC(F)(F)F)cc5N)CC4)ncnc3c2)CC1 | cell-free assay | competition with immobilised ligand | 1 µM | 75
CN(CCCC(F)(F)F)c1nccc(-c2cnn3ncccc23)n1 | binding |  | 1 µM | 92
CN(c1ccnc(CNc2nc(Nc3ccc4c(c3)CC(=O)N4)ncc2C(F)(F)F)n1)S(C)(=O)=O | cell-free assay | competition with immobilised ligand | 1 µM | 87
CN(C)c1ncc(F)c(-c2cnn3ncccc23)n1 | binding |  | 1 µM | 100
CS(=O)(=O)N1CCCC(NC(=O)[C@H](CCC2CCCCC2)NC(=O)c2ccc(CNc3ncnc4c3nnn4-c3ccccc3)cc2)C1 (stereo partly shown) | cell-free assay | competition with immobilised ligand | 0.1 µM | 97
c1cnn2ncc(-c3ccnc(N4CCC45COC5)n3)c2c1 | binding |  | 1 µM | 76
Cc1cc(-n2nc(Cc3cc(F)cc(C(F)(F)F)c3)nc2C)ccc1C(N)=O | cell-free assay | competition with immobilised ligand | 1 µM | 100
CN(c1nccc(-c2cnn3ncccc23)n1)C1CC1 | binding |  | 1 µM | 100
Cc1nc(N2CC[C@@H](O)C2)ncc1-c1cc(C(F)(F)F)cc2[nH]ncc12 | binding | competition with immobilised ligand | 1 µM | 100
F[C@@H]1CCN(c2nccc(-c3cnn4ncccc34)n2)C1 | binding |  | 1 µM | 90
O=C(NCCCN1CCOCC1)c1ccc(Nc2ncc(Cl)c(-c3ccc(Cl)s3)n2)cc1 | binding | competition with immobilised ligand | 1 µM | 6.2
C[C@@H]1CCN(c2nccc(-c3cnn4ncccc34)n2)C1 | binding |  | 1 µM | 87
c1ccc(N2CCN(Cc3nc4ccccc4[nH]3)CC2)nc1 | binding | competition with immobilised ligand | 1 µM | 84
O=C(Nc1c[nH]nc1C(=O)NC1CCNCC1)c1cc(F)cc(F)c1 | binding | competition with immobilised ligand | 1 µM | 100
O=C(NCCCN1CCOCC1)c1ccc(Nc2nccc(-c3cc4ccccc4s3)n2)cc1 | binding | competition with immobilised ligand | 1 µM | 27
COc1cnc(Nc2cccc(S(N)(=O)=O)c2)nc1N1CCN(c2ccccc2)C(=O)C1 | binding | competition with immobilised ligand | 1 µM | 100
